17 compounds from ChEMBL document CHEMBL3112586, “Synthesis of neolignans as microtubule stabilisers” (Bioorg Med Chem, 2014) can be followed below.

Activity calls are given as the source filed them. The calls are words filed in the database; no cut-off is given here.

The subject of experiment [1] is MDA-MB-231. Description: Cytotoxicity against human MDA-MB-231 cells after 24 hrs by MTT assay. The experiment is classed as functional, cell-based. The note with it: MDA-MB-231, 24 h. Put shortly:
(§1)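 Cells in DMEM, 10% FBS, 37 °C, 5% CO2, plated and incubated 24 h; compounds diluted in phenol-red-free DMEM with 0.5% FBS, vehicle control; after exposure, MTT (5 mg/mL stock) added 3 h, formazan dissolved in DMSO, absorbance 570 nm; IC50 derived; podophyllotoxin and tamoxifen positive controls.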
A general note: Formazan colour is commonly taken as a measure of viable cells.

Experiment [2] relates to MCF7. The experiment is described as follows: Cytotoxicity against human MCF7 cells after 24 hrs by MTT assay. The experiment is classed as functional, cell-based. Particulars: MCF7, 24 h. Put shortly: as §1
For experiment [3], the system named is MCF7. Description: Cytotoxicity against human MCF7 cells after 72 hrs by MTT assay. It is filed as functional, cell-based. Particulars: MCF7, 72 h. The procedure, abridged: as §1
Experiment [4] relates to HEK293. The experiment is described as follows: Cytotoxicity against human HEK293 cells after 24 hrs by MTT assay. It is filed as cell-based. The note with it: HEK293, 24 h. Put shortly: as §1
For experiment [5], the system named is MCF7. Description: Cytotoxicity against human MCF7 cells after 48 to 72 hrs by MTT assay. It is filed as functional, cell-based. The procedure, abridged:
as §1

Experiment [6] has as its system MCF7. Description: Cytotoxicity against human MCF7 cells after 48 hrs by MTT assay. The experiment is classed as functional, cell-based. Particulars: MCF7, 48 h. Put shortly: as §1
Experiment [7] concerns MDA-MB-231. The experiment is described as follows: Cytotoxicity against human MDA-MB-231 cells after 48 to 72 hrs by MTT assay. The experiment is classed as functional, cell-based. The procedure, abridged: as §1
Experiment [8] deals with MDA-MB-231. The experiment is described as follows: Cytotoxicity against human MDA-MB-231 cells after 72 hrs by MTT assay. The note with it: MDA-MB-231, 72 h. It is filed as functional, cell-based. Put shortly: as §1
Experiment [9] relates to MDA-MB-231. The experiment is described as follows: Cytotoxicity against human MDA-MB-231 cells after 48 hrs by MTT assay. It is filed as functional, cell-based. Particulars: MDA-MB-231, 48 h. Put shortly:
as §1

Experiment [10] has as its target T1, Tubulin (Homo sapiens) (UniProt P68371+Q9H4B7+P0DPH7+P68366+Q13509+Q71U36+P04350+Q3ZCM7+P07437+P68363+Q9BQE3+Q6PEY2+Q13885+Q9BVA1+Q9BUF5). Description: Induction of tubulin polymerization (unknown origin) at 10 to 40 uM measured every min for 1 hr in presence of PDT. The experiment is classed as protein-complex assay. The procedure, abridged: (§2)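 Tubulin 3 mg/mL in 80 mM PIPES pH 6.9, 2 mM MgCl2, 0.5 mM EGTA, 1 mM GTP, 15% glycerol at 37 °C with test compounds at varied concentrations; turbidity at 340 nm read every min for 1 h; podophyllotoxin inhibitor and paclitaxel stabiliser references, DMSO negative control.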

Experiment [11] is filed under the species Homo sapiens. The experiment is described as follows: Induction of microtubule stabilization (unknown origin) at 4 to 20 uM.
In experiment [12] the target is T1, Tubulin (Homo sapiens). The experiment is described as follows: Induction of tubulin polymerization (unknown origin) at 10 to 40 uM measured every min for 1 hr. The experiment is classed as protein-complex assay. The procedure, abridged:
as §2

Experiment [13] has as its system MCF7. The experiment is described as follows: Induction of microtubule polymerization in human MCF7 cells assessed as actin-tubulin cytoskeleton stabilization at 10 uM by confocal microscopy. It is filed as cell-based. Put shortly:
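MCF-7 cells treated, immunostained for actin and tubulin, and examined by confocal microscopy; paclitaxel-treated cells as positive control.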

The IC50 is the concentration at which inhibition is half-maximal. Read a high IC50 as lower potency.

With `CCOC(=O)C(=C\c1cc(OC)c(O)c(OC)c1)/C(=C/c1cc(OC)c(O)c(OC)c1)C(=O)OCC`, the figures for the IC50 in experiment [1] and in experiment [2] were 82 µM and > 100 µM, respectively.
Consider `COc1cc(/C=C(\C(N)=O)c2cc(/C=C/C(N)=O)cc(OC)c2O)ccc1O`, for which the IC50 turned out to be 80 µM in experiment [1] and 100 µM in experiment [2].
On the same counts, the results for `COc1ccc(/C=C(\COC(C)=O)c2cc(/C=C/COC(C)=O)cc(OC)c2OC)cc1OC` are > 100 µM and > 100 µM.
Regarding `COc1ccc(/C=C(\C(N)=O)c2cc(/C=C/C(N)=O)cc(OC)c2OC)cc1OC`, the results for the 50% inhibitory concentration (IC50) in experiment [1] and in [2] were 32 µM and 100 µM, respectively.
For `CCOC(=O)/C=C/c1ccc(O)c(/C(=C/c2ccc(OC(C)=O)cc2)C(=O)OCC)c1`, the IC50 in experiment [3] was found to be 0.82 µM; in experiment [4] it was 20 µM; in experiment [6] it was 9.65 µM; in experiment [8], 0.21 µM; in experiment [9], 3.22 µM; in [1], 16 µM. In [2], this compound registered a half-inhibitory concentration (IC50) of 66 µM. For the same compound, the result in experiment [5], in experiment [7], in experiment [11] and in [12] was Active. Moreover, the outcome in experiment [10] was inactive.
For `CCOC(=O)C(=C\c1cc(OC)c(OC(C)=O)c(OC)c1)/C(=C/c1cc(OC)c(OC(C)=O)c(OC)c1)C(=O)OCC`, the concentration for half-maximal inhibition (IC50) in experiment [1] and in experiment [2] was > 100 µM in each case.
With `CCOC(=O)/C=C/c1ccc(OC)c(/C(=C/c2ccc(OC)cc2)C(=O)OCC)c1`, the half-maximal inhibitory concentration (IC50) in [1] and in experiment [2] was > 100 µM each time.
Regarding `CCOC(=O)C(=C\c1cc(OC)c(OC)c(OC)c1)/C(=C/c1cc(OC)c(OC)c(OC)c1)C(=O)OCC`, the values for the half-inhibitory concentration (IC50) in experiment [1] and in [2] were > 100 µM and 100 µM, respectively.
Take `CCOC(=O)/C=C/c1cc(OC)c(O)c(/C(=C/c2ccc(O)c(OC)c2)C(=O)OCC)c1`: the IC50 in experiment [1] and in [2] was > 100 µM each time.
`COc1ccc(/C=C(\C(=O)O)c2cc(/C=C/C(=O)O)cc(OC)c2OC)cc1OC` registered an IC50 in experiment [1] of 85 µM.
Take `CCOC(=O)/C=C/c1cc(OC)c(OC)c(/C(=C/c2ccc(OC)c(OC)c2)C(=O)OCC)c1`: the concentration for half-maximal inhibition (IC50) in experiment [1] and in [2] was > 100 µM throughout.
Turning to `CCOC(=O)/C=C/c1cc(OC)c(O)c(OC)c1/C(=C/c1cc(OC)c(O)c(OC)c1)C(=O)OCC`, the IC50 in experiment [1] was found to be 92 µM; in experiment [2], 74 µM.
In the case of `COc1ccc(/C=C(\CO)c2cc(/C=C/CO)cc(OC)c2OC)cc1OC`, the IC50 in experiment [1] and in experiment [2] was > 100 µM each time.
On to `CCOC(=O)/C=C/c1cc(OC)c(O)c(/C(=C/c2ccc(OC(C)=O)c(OC)c2)C(=O)OCC)c1`, for which the IC50 in [1] and in [2] was > 100 µM each time.
As for `CC/C(=C(\c1ccccc1)c1ccc(OCCN(C)C)cc1)c1ccccc1` [TAMOXIFEN], 26 µM corresponded to half-maximal inhibition in experiment [4] (IC50).
Consider `CC(=O)O[C@H]1C(=O)[C@@]2(C)[C@H]([C@H](OC(=O)c3ccccc3)[C@]3(O)C[C@H](OC(=O)[C@H](O)[C@@H](NC(=O)c4ccccc4)c4ccccc4)C(C)=C1C3(C)C)[C@]1(OC(C)=O)CO[C@@H]1C[C@@H]2O`, for which the result in experiment [13] and in [12] was Active. Besides, the outcome in experiment [10] was inactive.
Turning to `COc1cc([C@@H]2c3cc4c(cc3[C@H](O)[C@H]3COC(=O)[C@H]23)OCO4)cc(OC)c1OC` [PODOFILOX], the 50% inhibitory concentration (IC50) in [4] came to 50 µM; in experiment [1], 35.7 µM; in experiment [2], 65 µM.
